Experimental data taken from ChEMBL document CHEMBL2331548, “Identification of N-acyl 4-(3-pyridonyl)phenylalanine derivatives and their orally active prodrug esters as dual acting α4β1 and α4β7 receptor antagonists” (Bioorg Med Chem Lett, 2013).
In brackets after ≈: the same amount, converted by molar mass.

Test system: not listed separately
Assay: Stability in simulated intestinal fluid at pH 7.5 assessed as half life
Type: physicochemical
Settings: simulated gi fluid

| Stability | SMILES |
| --- | --- |
| Stable | CCCOC(=O)[C@H](Cc1ccc(-c2c(C(F)(F)F)cc(C)n(C)c2=O)cc1)NC(=O)c1c(Cl)cccc1Cl |
| Stable | Cc1cc(C(F)(F)F)c(-c2ccc(C[C@H](NC(=O)c3c(Cl)cccc3Cl)C(=O)OCC(=O)N(C)C)cc2)c(=O)n1C |
| Stable | Cc1cc(C(F)(F)F)c(-c2ccc(C[C@H](NC(=O)c3c(Cl)cccc3Cl)C(=O)OCC(C)C)cc2)c(=O)n1C |
| Stable | Cc1cc(C(F)(F)F)c(-c2ccc(C[C@H](NC(=O)c3c(Cl)cccc3Cl)C(=O)OCC3CCOC3)cc2)c(=O)n1C (some centres not stated) |

Test system: not listed separately
Assay: Solubility in simulated gastric fluid at pH 2.0
Type: physicochemical
Settings: simulated gastric fluid, read-out: solubility

| solubility [µg/mL] | SMILES |
| --- | --- |
| 0.8 (≈ 1.31 µM) | Cc1cc(C(F)(F)F)c(-c2ccc(C[C@H](NC(=O)c3c(Cl)cccc3Cl)C(=O)OCC(=O)N(C)C)cc2)c(=O)n1C |
| 0.03 (≈ 0.0491 µM) | Cc1cc(C(F)(F)F)c(-c2ccc(C[C@H](NC(=O)c3c(Cl)cccc3Cl)C(=O)OCC3CCOC3)cc2)c(=O)n1C (some centres not stated) |

Same assay, conditions: simulated gi fluid, BLD = below limit of detection

| solubility | SMILES |
| --- | --- |
| BLD | CCCOC(=O)[C@H](Cc1ccc(-c2c(C(F)(F)F)cc(C)n(C)c2=O)cc1)NC(=O)c1c(Cl)cccc1Cl |
| BLD | Cc1cc(C(F)(F)F)c(-c2ccc(C[C@H](NC(=O)c3c(Cl)cccc3Cl)C(=O)OCC(C)C)cc2)c(=O)n1C |

Test system: not listed separately
Assay: Solubility in simulated intestinal fluid at pH 7.5
Type: physicochemical
Settings: not given

| solubility [µg/mL] | SMILES |
| --- | --- |
| 0.7 (≈ 1.14 µM) | Cc1cc(C(F)(F)F)c(-c2ccc(C[C@H](NC(=O)c3c(Cl)cccc3Cl)C(=O)OCC(=O)N(C)C)cc2)c(=O)n1C |
| 0.03 (≈ 0.0491 µM) | Cc1cc(C(F)(F)F)c(-c2ccc(C[C@H](NC(=O)c3c(Cl)cccc3Cl)C(=O)OCC3CCOC3)cc2)c(=O)n1C (some centres not stated) |

Test system: not listed separately
Assay: Apparent permeability across human Caco2 cells
Type: ADME, cell-based
Settings: Caco-2

| Papp [×10⁻⁶ cm/s] | SMILES |
| --- | --- |
| 52.6 | CCCOC(=O)[C@H](Cc1ccc(-c2c(C(F)(F)F)cc(C)n(C)c2=O)cc1)NC(=O)c1c(Cl)cccc1Cl |
| 6.3 | Cc1cc(C(F)(F)F)c(-c2ccc(C[C@H](NC(=O)c3c(Cl)cccc3Cl)C(=O)OCC(=O)N(C)C)cc2)c(=O)n1C |
| 32.5 | Cc1cc(C(F)(F)F)c(-c2ccc(C[C@H](NC(=O)c3c(Cl)cccc3Cl)C(=O)OCC(C)C)cc2)c(=O)n1C |
| 76.4 | Cc1cc(C(F)(F)F)c(-c2ccc(C[C@H](NC(=O)c3c(Cl)cccc3Cl)C(=O)OCC3CCOC3)cc2)c(=O)n1C (some centres not stated) |

Target: Integrin alpha-4/beta-7 (Homo sapiens) (UniProt P13612+P26010)
Assay: Inhibition of human MAdCAM1 binding to integrin alpha4beta7 receptor in human RPMI 8866 cells labeled with Calcein AM relative to RO0270608
Type: cell-based
Settings: not given
Summary of the method: (§1)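 Serially diluted compound tested for blocking adhesion of Calcein AM-labelled cells to recombinant human counter-ligand: RAMOS cells on VCAM-1 (α4β1) and RPMI 8866 cells on MAdCAM-1 (α4β7). Cells activated beforehand in Mn2+-containing binding buffer for maximal activation. IC50 taken from fluorescence; RO0270608 run on every plate, and relative potency expressed as fold versus this control because cell activity drifted with passage.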

| Ratio IC50 | SMILES |
| --- | --- |
| 0.65 | Cc1cc(C(F)(F)F)c(-c2ccc(C[C@H](NC(=O)c3c(Cl)cccc3Cl)C(=O)O)cc2)c(=O)[nH]1 |
| 3.5 | Cc1cccc(Cl)c1C(=O)N[C@@H](Cc1ccc(-c2c(C(F)(F)F)cc(C)n(C)c2=O)cc1)C(=O)O |

Target: T1, Integrin alpha-4/beta-1 (Homo sapiens, UniProt P05556+P13612)
Assay: Inhibition of human VCAM1 binding to integrin alpha4beta1 receptor in human Ramos cells labeled with Calcein AM relative to RO0270608
Type: cell-based
Settings: not given
Summary of the method: as §1

T1 sequence (P05556 whole entry, one chain of several): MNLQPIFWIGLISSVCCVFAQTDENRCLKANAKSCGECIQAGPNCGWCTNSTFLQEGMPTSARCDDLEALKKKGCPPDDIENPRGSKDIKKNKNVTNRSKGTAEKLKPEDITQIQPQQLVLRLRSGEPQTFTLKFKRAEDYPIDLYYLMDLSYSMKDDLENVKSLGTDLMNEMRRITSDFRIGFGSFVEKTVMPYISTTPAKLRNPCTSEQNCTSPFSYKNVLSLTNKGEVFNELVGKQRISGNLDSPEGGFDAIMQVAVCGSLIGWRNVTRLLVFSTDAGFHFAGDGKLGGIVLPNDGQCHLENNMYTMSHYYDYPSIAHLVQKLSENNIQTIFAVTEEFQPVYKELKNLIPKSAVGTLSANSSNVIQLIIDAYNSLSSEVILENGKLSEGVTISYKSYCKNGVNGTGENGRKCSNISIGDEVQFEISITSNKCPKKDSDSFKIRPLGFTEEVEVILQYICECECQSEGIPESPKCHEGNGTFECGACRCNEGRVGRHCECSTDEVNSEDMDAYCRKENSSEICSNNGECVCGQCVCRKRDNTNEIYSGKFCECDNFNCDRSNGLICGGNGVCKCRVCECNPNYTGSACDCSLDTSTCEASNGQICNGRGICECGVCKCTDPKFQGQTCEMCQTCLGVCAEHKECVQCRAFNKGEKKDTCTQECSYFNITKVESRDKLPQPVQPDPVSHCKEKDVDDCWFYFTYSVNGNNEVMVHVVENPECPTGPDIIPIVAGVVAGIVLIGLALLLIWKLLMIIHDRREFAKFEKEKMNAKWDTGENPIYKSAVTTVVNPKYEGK

| Ratio IC50 | SMILES |
| --- | --- |
| 0.08 | Cc1cc(C(F)(F)F)c(-c2ccc(C[C@H](NC(=O)c3c(Cl)cccc3Cl)C(=O)O)cc2)c(=O)[nH]1 |
| 0.47 | Cc1cccc(Cl)c1C(=O)N[C@@H](Cc1ccc(-c2c(C(F)(F)F)cc(C)n(C)c2=O)cc1)C(=O)O |

Target: T2, Integrin alpha-4/beta-7 (Homo sapiens, UniProt P13612+P26010)
T2 sequence (P13612 whole entry): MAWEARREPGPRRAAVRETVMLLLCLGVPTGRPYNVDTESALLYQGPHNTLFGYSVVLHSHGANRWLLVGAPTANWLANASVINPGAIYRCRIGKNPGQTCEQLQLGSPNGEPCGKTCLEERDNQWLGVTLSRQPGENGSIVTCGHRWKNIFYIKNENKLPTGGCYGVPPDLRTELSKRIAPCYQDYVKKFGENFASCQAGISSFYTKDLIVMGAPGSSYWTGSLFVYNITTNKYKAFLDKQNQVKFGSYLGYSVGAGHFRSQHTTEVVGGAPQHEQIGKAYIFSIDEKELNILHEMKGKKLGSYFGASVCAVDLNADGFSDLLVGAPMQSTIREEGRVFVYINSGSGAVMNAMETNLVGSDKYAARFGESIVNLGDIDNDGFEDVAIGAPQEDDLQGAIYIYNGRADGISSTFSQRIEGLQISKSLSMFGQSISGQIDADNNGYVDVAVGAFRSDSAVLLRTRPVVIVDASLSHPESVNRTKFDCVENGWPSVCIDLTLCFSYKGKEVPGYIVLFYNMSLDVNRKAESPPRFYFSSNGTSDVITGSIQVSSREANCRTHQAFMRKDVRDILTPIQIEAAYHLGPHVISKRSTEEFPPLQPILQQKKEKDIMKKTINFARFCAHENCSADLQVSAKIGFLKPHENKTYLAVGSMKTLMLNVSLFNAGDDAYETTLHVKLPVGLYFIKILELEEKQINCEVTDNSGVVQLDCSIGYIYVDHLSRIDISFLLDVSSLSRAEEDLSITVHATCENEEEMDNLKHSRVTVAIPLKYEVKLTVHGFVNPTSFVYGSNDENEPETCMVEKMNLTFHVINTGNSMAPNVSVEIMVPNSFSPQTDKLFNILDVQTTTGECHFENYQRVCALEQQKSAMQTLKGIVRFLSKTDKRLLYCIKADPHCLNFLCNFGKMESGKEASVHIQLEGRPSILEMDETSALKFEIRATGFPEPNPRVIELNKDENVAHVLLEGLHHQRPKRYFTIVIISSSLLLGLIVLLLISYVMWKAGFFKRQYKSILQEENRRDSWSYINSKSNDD
T2 sequence (P26010 whole entry): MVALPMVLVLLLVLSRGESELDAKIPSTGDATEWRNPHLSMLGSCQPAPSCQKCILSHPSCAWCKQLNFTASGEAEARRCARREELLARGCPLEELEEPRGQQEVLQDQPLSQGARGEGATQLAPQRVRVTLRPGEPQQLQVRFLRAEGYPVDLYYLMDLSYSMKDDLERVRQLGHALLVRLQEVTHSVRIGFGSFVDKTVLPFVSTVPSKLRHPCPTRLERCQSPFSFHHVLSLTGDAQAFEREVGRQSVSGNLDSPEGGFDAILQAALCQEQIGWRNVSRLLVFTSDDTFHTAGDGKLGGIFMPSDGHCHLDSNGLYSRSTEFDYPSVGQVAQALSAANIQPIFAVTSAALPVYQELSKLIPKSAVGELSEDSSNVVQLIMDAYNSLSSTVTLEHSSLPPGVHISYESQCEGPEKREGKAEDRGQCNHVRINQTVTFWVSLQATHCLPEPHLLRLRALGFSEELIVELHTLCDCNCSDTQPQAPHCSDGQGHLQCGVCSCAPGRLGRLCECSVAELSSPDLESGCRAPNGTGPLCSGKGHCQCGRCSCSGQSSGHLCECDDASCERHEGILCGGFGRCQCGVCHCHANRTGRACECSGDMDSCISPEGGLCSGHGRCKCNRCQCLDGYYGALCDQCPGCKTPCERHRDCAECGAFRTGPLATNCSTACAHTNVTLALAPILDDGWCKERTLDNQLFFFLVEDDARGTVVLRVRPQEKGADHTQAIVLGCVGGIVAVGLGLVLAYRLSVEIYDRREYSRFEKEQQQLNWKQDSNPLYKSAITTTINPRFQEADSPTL
Assay: Inhibition of human MAdCAM1 binding to integrin alpha4beta7 receptor in human RPMI 8866 cells labeled with Calcein AM
Type: cell-based
Settings: not given
Summary of the method: as §1

| IC50 [nM] | SMILES |
| --- | --- |
| 810 | Cc1cc(C(F)(F)F)c(-c2ccc(C[C@H](NC(=O)c3c(Cl)cccc3Cl)C(=O)O)cc2)c(=O)[nH]1 |
| 154 | Cc1cccc(Cl)c1C(=O)N[C@@H](Cc1ccc(-c2c(C(F)(F)F)cc(C)n(C)c2=O)cc1)C(=O)O |

Target: T1, Integrin alpha-4/beta-1
Assay: Inhibition of human VCAM1 binding to integrin alpha4beta1 receptor in human Ramos cells labeled with Calcein AM
Type: cell-based
Settings: not given
Summary of the method: as §1

| IC50 [nM] | SMILES |
| --- | --- |
| 820 | Cc1cc(C(F)(F)F)c(-c2ccc(C[C@H](NC(=O)c3c(Cl)cccc3Cl)C(=O)O)cc2)c(=O)[nH]1 |
| 48 | Cc1cccc(Cl)c1C(=O)N[C@@H](Cc1ccc(-c2c(C(F)(F)F)cc(C)n(C)c2=O)cc1)C(=O)O |
